Data from ChEMBL document CHEMBL2046304, “Antitumor agents 290. Design, synthesis, and biological evaluation of new LNCaP and PC-3 cytotoxic curcumin analogs conjugated with anti-androgens” (Bioorg Med Chem, 2012).
Active and inactive are the calls of the source. The rule behind the calls is not given here.

Columns and labels:
LNCaP [1] = test: Cytotoxicity against androgen-dependent human LNCAP cells after 72 hrs by SRB assay; format: functional, cell-based
Summary of the method: (§1)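 SRB assay. Cells were seeded at 3-5 × 10^3 per well in RPMI-1640 with 10% FBS and exposed to a range of concentrations for 72 h; final DMSO was <0.5%. Cells were then fixed in cold 50% TCA for 30 min, stained with 0.04% SRB for 30 min, solubilized in 10 mM Tris base, and read at 515 nm. IC50 is 50% growth inhibition versus untreated control, by log-linear interpolation; mean ± SE of ≥3 independent experiments.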

PC-3 [2] = test: Cytotoxicity against androgen-independent human PC3 cells after 72 hrs by SRB assay; format: functional, cell-based; settings: PC-3, 72 h; summary of the method: as §1
LNCaP [3] = test: Antiproliferative activity against androgen-dependent human LNCAP cells after 72 hrs by SRB assay; format: functional, cell-based; summary of the method: as §1
PC-3 [4] = test: Antiproliferative activity against androgen-independent human PC3 cells after 72 hrs by SRB assay; format: functional, cell-based; summary of the method: as §1
LNCaP [5] = test: Inhibition of actin based pseudopodia formation in androgen-dependent human LNCAP cells at 40 uM after 48 hrs by DAPI staining based fluorescence microscopy assay; format: functional, cell-based
Summary of the method: (§2)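 Cells in RPMI-1640 with 10% FBS were plated on chamber slides for 12 h, then exposed to compound or DMSO for 48 h at 37 °C. Cells were fixed in 4% paraformaldehyde in PBS, nuclei were stained with DAPI, and nuclear and pseudopodia morphology was examined by fluorescence microscopy.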

PC-3 [6] = test: Inhibition of actin based pseudopodia formation in androgen-dependent human PC3 cells at 40 uM after 48 hrs by DAPI staining based fluorescence microscopy assay; format: functional, cell-based; settings: in the assay text read “androgen-independent” for “androgen-dependent”; summary of the method: as §2
PC-3 [7] = test: Induction of multinucleation in androgen-dependent human PC3 cells at 40 uM after 48 hrs by DAPI staining based fluorescence microscopy assay; format: functional, cell-based; settings: in the assay text read “androgen-independent” for “androgen-dependent”; summary of the method: as §2
LNCaP [8] = test: Inhibition of actin based pseudopodia formation in androgen-dependent human LNCAP cells at 100 uM after 48 hrs by DAPI staining based fluorescence microscopy assay; format: functional, cell-based
Summary of the method: (§3)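 Cells were plated in RPMI-1640 with 10% FBS in chamber slides for 12 h, then exposed to compound or DMSO vehicle for 48 h at 37 °C in 5% CO2. They were fixed with 4% paraformaldehyde in PBS, nuclei were stained with DAPI, and the slides were mounted. Pseudopodia and pseudopodia-like extensions were scored visually by fluorescence microscopy against untreated (DMSO) controls.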

PC-3 [9] = test: Inhibition of actin based pseudopodia formation in androgen-dependent human PC3 cells at 100 uM after 48 hrs by DAPI staining based fluorescence microscopy assay; format: functional, cell-based; summary of the method: as §3
PC-3 [10] = test: Cytotoxicity against androgen-independent human PC3 cells at 100 uM within 48 hrs by SRB assay; format: functional, cell-based
LNCaP [11] = test: Inhibition of actin based pseudopodia formation in androgen-dependent human LNCAP cells at 30 uM after 48 hrs by DAPI staining based fluorescence microscopy assay; format: functional, cell-based; summary of the method: as §2
PC-3 [12] = test: Inhibition of actin based pseudopodia formation in androgen-dependent human PC3 cells at 30 uM after 48 hrs by DAPI staining based fluorescence microscopy assay; format: functional, cell-based; settings: in the assay text read “androgen-independent” for “androgen-dependent”; summary of the method: as §2
PC-3 [13] = test: Induction of nuclear enlargement in androgen-dependent human PC3 cells at 30 uM after 48 hrs by DAPI staining based fluorescence microscopy assay; format: functional, cell-based; settings: in the assay text read “androgen-independent” for “androgen-dependent”; summary of the method: as §2
[14] = Drug localization in nucleus of androgen-independent human PC3 cells at 30 uM after 48 hrs by DAPI staining based fluorescence microscopy assay; format: ADME, cell-based; settings: pc-3, 48 h
LNCaP [15] = test: Inhibition of actin based pseudopodia formation in androgen-dependent human LNCAP cells at 50 uM after 48 hrs by DAPI staining based fluorescence microscopy assay; format: functional, cell-based; summary of the method: as §2
PC-3 [16] = test: Inhibition of actin based pseudopodia formation in androgen-dependent human PC3 cells at 50 uM after 48 hrs by DAPI staining based fluorescence microscopy assay; format: functional, cell-based; settings: in the assay text read “androgen-independent” for “androgen-dependent”; summary of the method: as §2
PC-3 [17] = test: Induction of multinucleation in androgen-dependent human PC3 cells at 50 uM after 48 hrs by DAPI staining based fluorescence microscopy assay; format: functional, cell-based; settings: in the assay text read “androgen-independent” for “androgen-dependent”; summary of the method: as §2
[18] = Drug localization in cytosol of androgen-independent human PC3 cells at 50 uM after 48 hrs by DAPI staining based fluorescence microscopy assay; format: ADME, cell-based, PC-3
PC-3 [19] = test: Induction of nuclear enlargement in androgen-dependent human PC3 cells at 40 uM after 48 hrs by DAPI staining based fluorescence microscopy assay; format: functional, cell-based; settings: in the assay text read “androgen-independent” for “androgen-dependent”; summary of the method: as §2

COc1ccc(/C=C/C(=O)/C=C(O)/C=C/c2ccc(OCC(C)(O)C(=O)Nc3ccc([N+](=O)[O-])c(C(F)(F)F)c3)c(OC)c2)cc1OC (stereo not given)
IC50 (LNCaP [1]): 41.8 µM
IC50 (PC-3 [2]): 39.1 µM
Activity (LNCaP [3]): Dose-dependent effect
Activity (PC-3 [4]): Dose-dependent effect
inhibition (LNCaP [5]): Active
inhibition (PC-3 [6]): Active
Activity (PC-3 [7]): Active

CC(O)(CS(=O)(=O)c1ccc(F)cc1)C(=O)Nc1ccc(C#N)c(C(F)(F)F)c1 (racemic) [BICALUTAMIDE]
IC50 (LNCaP [1]): 74 µM
IC50 (PC-3 [2]): 76.4 µM
Activity (LNCaP [3]): Dose-dependent effect
Activity (PC-3 [4]): Dose-dependent effect
inhibition (LNCaP [8]): inactive
inhibition (PC-3 [9]): Active
Activity (PC-3 [10]): inactive

COc1ccc(/C=C/C(=O)/C=C(O)/C=C/c2ccc(OC)c(OC)c2)cc1OC [DIMETHYLCURCUMIN]
IC50 (LNCaP [1]): 15.3 µM
IC50 (PC-3 [2]): 23.7 µM

COc1cc(/C=C/C(=O)/C=C(O)/C=C/c2ccc(OC(C)(C)C(=O)Nc3ccc([N+](=O)[O-])c(C(F)(F)F)c3)c(OC)c2)ccc1O
IC50 (LNCaP [1]): > 100 µM
IC50 (PC-3 [2]): > 100 µM
Activity (LNCaP [3]): Dose-dependent effect
Activity (PC-3 [4]): Dose-dependent effect

COc1ccc(/C=C/C(=O)/C=C(O)/C=C/c2ccc(OCCCCCCCCCCC(=O)Nc3ccc(C#N)c(C(F)(F)F)c3)c(OC)c2)cc1OC
IC50 (LNCaP [1]): > 100 µM
IC50 (PC-3 [2]): > 100 µM

COc1ccc(/C=C/C(=O)C(F)(F)C(=O)/C=C/c2ccc(OC)c(OC)c2)cc1OC
IC50 (LNCaP [1]): 53.8 µM
IC50 (PC-3 [2]): 44.3 µM

COc1ccc(/C=C/C(=O)/C=C(O)/C=C/c2ccc(OCC(C)(O)C(=O)Nc3ccc(C#N)c(C(F)(F)F)c3)c(OC)c2)cc1OC (stereo not given)
IC50 (LNCaP [1]): 73 µM
IC50 (PC-3 [2]): 100 µM
Activity (LNCaP [3]): Dose-dependent effect
Activity (PC-3 [4]): Dose-dependent effect

COc1cc(/C=C/C(=O)/C=C(O)/C=C/c2ccc(OC(C)(C)C(=O)Nc3ccc(Cl)c(C(F)(F)F)c3)c(OC)c2)ccc1O
IC50 (LNCaP [1]): > 100 µM
IC50 (PC-3 [2]): > 100 µM
Activity (LNCaP [3]): Dose-dependent effect
Activity (PC-3 [4]): Dose-dependent effect

COc1ccc(/C=C/C(=O)/C=C(O)/C=C/c2ccc(OC(C)(C)C(=O)Nc3ccc(Cl)c(C(F)(F)F)c3)c(OC)c2)cc1OC
IC50 (LNCaP [1]): > 100 µM
IC50 (PC-3 [2]): > 100 µM
Activity (LNCaP [3]): Dose-dependent effect
Activity (PC-3 [4]): Dose-dependent effect

CC(C)C(=O)Nc1ccc([N+](=O)[O-])c(C(F)(F)F)c1 [FLUTAMIDE]
IC50 (LNCaP [1]): 81.8 µM
IC50 (PC-3 [2]): 98.8 µM
Activity (LNCaP [3]): Dose-dependent effect
Activity (PC-3 [4]): Dose-dependent effect
Activity (PC-3 [10]): inactive

COc1cc(/C=C/C(=O)CC(=O)/C=C/c2ccc(O)c(OC)c2)ccc1O [CURCUMIN]
IC50 (LNCaP [1]): 36.4 µM
IC50 (PC-3 [2]): 36 µM
inhibition (LNCaP [11]): Active
inhibition (PC-3 [12]): Active
Activity (PC-3 [13]): Active
Drug uptake [14]: Active

COc1ccc(/C=C/C(=O)/C(F)=C(O)/C=C/c2ccc(OC)c(OC)c2)cc1OC
IC50 (LNCaP [1]): 27.3 µM
IC50 (PC-3 [2]): 17.7 µM

COc1cc(/C=C/C(=O)/C=C(O)/C=C/c2ccc(OC(C)(C)C(=O)Nc3ccc(C)c(C(F)(F)F)c3)c(OC)c2)ccc1O
IC50 (LNCaP [1]): > 100 µM
IC50 (PC-3 [2]): > 100 µM
Activity (LNCaP [3]): Dose-dependent effect
Activity (PC-3 [4]): Dose-dependent effect

COc1cc(/C=C/C(=O)/C=C(O)/C=C/c2ccc(OC(C)(C)C(=O)Nc3ccc(C#N)c(C(F)(F)F)c3)c(OC)c2)ccc1O
IC50 (LNCaP [1]): 55 µM
IC50 (PC-3 [2]): 48.1 µM
Activity (LNCaP [3]): Dose-dependent effect
Activity (PC-3 [4]): Dose-dependent effect
inhibition (LNCaP [15]): Active
inhibition (PC-3 [16]): Active
Activity (PC-3 [17]): Active
Drug uptake [18]: Active

COc1ccc(/C=C/C(=O)/C=C(O)/C=C/c2ccc(OCCCC(=O)Nc3ccc(C#N)c(C(F)(F)F)c3)c(OC)c2)cc1OC
IC50 (LNCaP [1]): 96.3 µM
IC50 (PC-3 [2]): > 100 µM

COc1cc(/C=C/C(=O)/C=C(O)/C=C/c2ccc(OC(C)(C)C(=O)Nc3ccc(F)c(C(F)(F)F)c3)c(OC)c2)ccc1O
IC50 (LNCaP [1]): 54.8 µM
IC50 (PC-3 [2]): 52.1 µM
Activity (LNCaP [3]): Dose-dependent effect
Activity (PC-3 [4]): Dose-dependent effect

COc1ccc(/C=C/C(=O)/C=C(O)/C=C/c2ccc(OC(C)(C)C(=O)Nc3ccc([N+](=O)[O-])c(C(F)(F)F)c3)c(OC)c2)cc1OC
IC50 (LNCaP [1]): > 100 µM
IC50 (PC-3 [2]): > 100 µM
Activity (LNCaP [3]): Dose-dependent effect
Activity (PC-3 [4]): Dose-dependent effect

COc1ccc(/C=C/C(=O)/C=C(O)/C=C/c2ccc(OC(C)(C)C(=O)Nc3ccc(C#N)c(C(F)(F)F)c3)c(OC)c2)cc1OC
IC50 (LNCaP [1]): > 100 µM
IC50 (PC-3 [2]): > 100 µM
Activity (LNCaP [3]): Dose-dependent effect
Activity (PC-3 [4]): Dose-dependent effect

COc1cc(/C=C/C(O)=C/C(=O)/C=C/c2ccc(OC)c(OC)c2)ccc1O [METHYLCURCUMIN]
IC50 (LNCaP [1]): 47 µM
IC50 (PC-3 [2]): 33.1 µM
inhibition (LNCaP [5]): Active
inhibition (PC-3 [6]): Active
Activity (PC-3 [19]): Active
